Calls of active or inactive are those of the source. No cut-off for these calls is given here.

For series [1], the system named is HT-1080. The series is described as follows: Anticancer activity against human HT1080 cells assessed as vacuole formation at 20 uM after 24 hrs by phase contrast microscopic analysis. The format is functional, cell-based.
The subject of series [2] is HeLa. The series is described as follows: Induction of macropinocytosis in human HeLa cells assessed as lucifer yellow accumulation in phase-lucent vacuole at 20 uM after 24 hrs by confocal microscopic analysis. Format: functional, cell-based.
Series [3] concerns HT-1080. The series is described as follows: Anticancer activity against human HT1080 cells assessed as cell viability after 48 hrs by CCK8 assay. Format: functional, cell-based. Particulars: HT-1080, 48 h. The method, boiled down: (§1)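 Seeded at 1000 cells/well in DMEM with 10% FBS at 37 °C, 5% CO2, overnight pre-incubation. Serial dilutions from a 100 mM DMSO stock gave final 0–50 µM, with 48 h exposure. CCK-8 read at 450 nm. IC50 fitted against DMSO control, given with s.d., n = 3 independent experiments.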
In general terms: Tetrazolium dyes change colour on reduction, which living cells bring about.

Series [4] has as its system HeLa. The series is described as follows: Induction of autophagy in human HeLa cells assessed as cytosolic autophagosomes formation at 20 uM after 24 hrs by transmission electron microscopic analysis. Format: functional, cell-based. The method, boiled down:
(§2)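 HeLa exposed to 20 µM for 24 h, then fixed, dehydrated and resin-embedded. Ultrathin sections on copper grids stained with uranyl acetate and lead citrate, then examined by TEM.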

The test system of series [5] is SK-N-MC. The series is described as follows: Anticancer activity against human SK-N-MC cells assessed as cell viability after 48 hrs by CCK8 assay. The format is functional, cell-based. Put shortly: as §1
The next series relates to MCF7. The series is described as follows: Anticancer activity against human MCF7 cells assessed as cell viability at 20 uM after 48 hrs by CCK8 assay relative to control. Format: functional. Conditions: MCF7, 48 h, read-out: Activity. Put shortly:
(§3)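 Cells (5000/well, pre-incubated overnight) exposed to 20 µM for 48 h. CCK-8 absorbance read at 450 nm. Viability given as percent of vehicle (DMSO) control, mean ± SD. Six parallel wells per condition, at least three independent repeats.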

The test system of series [6] is HeLa. The series is described as follows: Induction of methuosis in human HeLa cells assessed as increase in vacuole formation preincubated cells with actin inhibitor cytochalasin D for 1 hr followed by compound addition measured after 24 hrs by phase contrast microscopic analysis. The format is functional, cell-based. Put shortly:
(§4)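 HeLa cells grown in DMEM with 10% FBS, 100 U/ml penicillin and 100 µg/ml streptomycin at 37 °C, 5% CO2 humidified air. The inhibitor was added before compound exposure. Vacuolization was judged in live cells by phase-contrast microscopy.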

Series [7] concerns HeLa. The series is described as follows: Anticancer activity against human HeLa cells assessed as vacuole formation at 20 uM after 12 hrs by phase contrast microscopic analysis. Format: functional, cell-based.
Series [8] relates to HeLa. The series is described as follows: Induction of apoptosis in human HeLa cells assessed as increase in cleaved PARP1 levels at 20 to 30 uM after 24 to 48 hrs by Western blot analysis. The format is functional, cell-based. Put shortly: (§5)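 HeLa given indicated concentrations. RIPA lysates, BCA-quantified, SDS-PAGE and PVDF transfer. Anti-caspase-3 or anti-PARP1 applied overnight at 4 °C after 1 h 5% milk block, secondary 2 h at RT. Infrared imaging, GAPDH as loading control.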
A general note: A western blot detects proteins with antibodies after separation by electrophoresis.

The subject of the next series is C2C12. The series is described as follows: Cytotoxicity against mouse C2C12 cells assessed as vacuole formation at 20 uM after 24 hrs by phase contrast microscopic analysis relative to control. The format is cell-based. Conditions: c2c12, 24 h. The method, boiled down:
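C2C12 or HDF cells given 20 µM or 0.1% DMSO for 24 h, then imaged live by phase-contrast microscopy.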

For series [9], the system named is HeLa. The series is described as follows: Anticancer activity against human HeLa cells assessed as cell viability after 48 hrs by CCK8 assay. Format: functional, cell-based. The method, boiled down: as §1
The nature of series [10]: Cytotoxicity against HDF assessed as cell viability at 20 uM after 24 to 48 hrs by CCK8 assay relative to control. Conditions: human, HDF cells; read-out: Activity. Format: cell-based. Put shortly:
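C2C12 or HDF cells, seeded at 5000/well, given 20 µM or 0.1% DMSO for 24 h or 48 h. CCK-8 absorbance read at 450 nm, relative to DMSO control. Six parallel wells, at least three independent repeats.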

Series [11] concerns HeLa. The series is described as follows: Induction of apoptosis in human HeLa cells assessed as pyknotic chromatin formation at 20 uM after 24 hrs by transmission electron microscopic analysis. Format: functional, cell-based. The method, boiled down: as §2
For series [12], the system named is HeLa. The series is described as follows: Anticancer activity against human HeLa cells assessed as vacuole formation at 20 uM preincubated cells with Z-VAD-FMK for 1 hr followed by compound addition measured after 24 hrs by phase contrast microscopic analysis. Format: functional, cell-based. The method, boiled down: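 HeLa pretreated 1 h with or without z-VAD-FMK, then given 20 µM or DMSO. Phase-contrast images taken at 24 h.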

Series [13] concerns HeLa. The series is described as follows: Induction of methuosis in human HeLa cells assessed as increase in vacuole formation preincubated cells with dynamin inhibitor dynasore for 1 hr followed by compound addition measured after 24 hrs by phase contrast microscopic analysis. Format: functional, cell-based. The method, boiled down:
as §4

The test system of series [14] is SK-N-MC. The series is described as follows: Anticancer activity against human SK-N-MC cells assessed as vacuole formation at 20 uM after 24 hrs by phase contrast microscopic analysis. The format is functional, cell-based.
For series [15], the system named is HeLa. The series is described as follows: Induction of autophagy in human HeLa cells assessed as LC3-2 accumulation at 20 uM preincubated cells with 3-MA followed by compound addition measured after 24 hrs by Western blot analysis. Format: functional, cell-based. The method, boiled down:
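HeLa pretreated 1 h with or without 3-MA, then 20 µM for 24 h. Lysed in RIPA with protease inhibitors, protein by BCA, SDS-PAGE onto PVDF. Blocked 5% milk, anti-LC3 overnight at 4 °C, secondary 2 h at RT. Infrared imaging, GAPDH loading control.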

The subject of series [16] is HeLa. The series is described as follows: Induction of macropinocytosis in human HeLa cells assessed as formation of lysosomal degradative compartments at 20 uM after 24 hrs by Lysotracker red staining-based confocal microscopic analysis. The format is functional, cell-based. The method, boiled down:
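HeLa given 20 µM for 24 h, then labelled live with 50 nM LysoTracker Red (30 min) or 200 nM MitoTracker Red CMXRos (1 h) in medium, after Lucifer yellow loading. Imaged live by confocal microscopy.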

The subject of series [17] is HeLa. The series is described as follows: Anticancer activity against human HeLa cells assessed as decrease in cell viability at 20 uM preincubated cells with 3-MA followed by compound addition measured after 24 to 48 hrs by CCK8 assay. The format is functional, cell-based. The method, boiled down: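 HeLa cells pretreated 1 h with or without 3-MA, then exposed to 20 µM or 0.1% DMSO for 24 h or 48 h. Viability by CCK-8 absorbance at 450 nm.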

Series [18] has as its system HepG2. The series is described as follows: Anticancer activity against human HepG2 cells assessed as cell viability after 48 hrs by CCK8 assay. The format is functional, cell-based. Conditions: HepG2, 48 h. Put shortly: as §1
Series [19] relates to HepG2. The series is described as follows: Anticancer activity against human HepG2 cells assessed as cell viability at 20 uM after 48 hrs by CCK8 assay relative to control. The format is functional. Conditions: HepG2, 48 h, read-out: Activity. The method, boiled down: as §3
The subject of series [20] is HeLa. The series is described as follows: Induction of macropinocytosis in human HeLa cells assessed as colocalization of lucifer yellow and lysosomal marker LAMP1 at 20 uM after 6 to 24 hrs by confocal microscopic analysis. Format: functional, cell-based. Conditions: TDE = time-dependent effect. Put shortly: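 HeLa on poly-L-lysine coverslips given 0.1% DMSO or 20 µM for indicated times, then loaded with Lucifer yellow CH. Fixed in 4% PFA 30 min, permeabilized with 0.1% Triton X-100, blocked with 5% BSA. Anti-EEA1, -LAMP1 or -Rab7 applied overnight at 4 °C, Alexa488 secondary 1 h, DAPI counterstain. Confocal imaging.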

Series [21] deals with HeLa. The series is described as follows: Induction of apoptosis in human HeLa cells assessed as increase in cleaved caspase-3 levels at 20 to 30 uM after 24 hrs by Western blot analysis. The format is functional, cell-based. The method, boiled down: as §5

As to `C[C@H]1[C@H](C)CC[C@]2(C(=O)O)CC[C@]3(C)C(=CC[C@@H]4[C@@]5(C)Cc6cnn(-c7ccc(C#N)cc7)c6C(C)(C)[C@@H]5CC[C@]43C)[C@H]12`, the result with HT-1080 [1], in the series on HeLa [2], in the series on HeLa [7], in the series on HeLa [8], in the series on HeLa [12] and with SK-N-MC [14] was Active. Moreover, the result in the series on HeLa [16], in the series with HeLa [17] and with HeLa [21] was Active. Further, the IC50 worked out at 17.2 µM in the series on HT-1080 [3], 17.1 µM in the series with SK-N-MC [5], 15.1 µM in the series on HeLa [9] and 16.6 µM with HepG2 [18]. Also, the result in the series on HeLa [4], with HeLa [6], with HeLa [11], in the series on HeLa [13] and with HeLa [15] was inactive. Further, the viability at 20 µM with MCF7 amounted to 25.2%; in [10], 28%; in the series with HepG2 [19], 27.9%. The Activity entry in the series on C2C12 was “Toxic”; in the series on HeLa [20], “Tde”.

For orientation: IC50 means the concentration needed to halve the response being measured.
